# Screens: PubChem BioAssay, several laboratories
# TAAR1 ag: human TAAR1 agonism. Q96RJ0. CHO RD-HGA16 TAAR1, Fluo-8 calcium fluorescence; vehicle wells 0%, saturating PEA agonist 100%. activation, % at 3 µM. 360,000 compounds, 0.99% hits. AID 624467;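 active = activation above the mean activation of all test compounds in the run plus 3 SD, cut at about 38% in these data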
# Target sequence (Q96RJ0 whole entry, looked up): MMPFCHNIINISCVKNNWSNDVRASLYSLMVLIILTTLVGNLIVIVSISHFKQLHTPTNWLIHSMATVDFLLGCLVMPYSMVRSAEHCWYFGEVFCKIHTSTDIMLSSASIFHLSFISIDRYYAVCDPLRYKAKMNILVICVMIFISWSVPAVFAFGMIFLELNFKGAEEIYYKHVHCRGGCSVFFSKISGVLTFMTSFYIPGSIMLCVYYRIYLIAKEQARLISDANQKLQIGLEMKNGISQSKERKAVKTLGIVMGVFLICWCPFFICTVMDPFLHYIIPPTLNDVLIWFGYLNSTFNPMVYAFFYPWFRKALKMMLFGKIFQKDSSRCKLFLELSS
#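 System: CHO-derived RD-HGA16 cells with stable Gα16 and human TAAR1. Times: 17-24 h plating, Fluo-8 75 min 37 °C, 30 min RT. Measured by: calcium-sensitive Fluo-8 signal, excitation 470-495, emission 515-575 nm. Read-out basis: % activation relative to PEA EC100 response. Control set: DMSO and PEA EC100. Repeats: no replicates (n 1).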
# ANO1 block: mouse TMEM16A channel inhibition, primary screen; Q8BHY3; HEK293 TMEM16A/YFP iodide influx fluorescence, ionomycin; normalized B-score (activity score, 25-100; higher = stronger inhibition) at 10 µM; 310,000 compounds, 1.2% hits; AID 588511;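 active = ratio plate-corrected score three or more library SD toward inhibition, starting fluorescence score within five deviations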;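 also: score derived from kinetic fluorescence span divided by baseline fluorescence per well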
# CRFBP-R2 block: blocks CRF-induced signaling of the CRF-BP/CRF-R2 complex. 350,000 compounds, 0.59% hits. AID 588475. inhibition, % at 11.8 µM. HEK293 CRF-R2/CRF-BP, CRF-induced calcium fluorescence;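 active = inhibition of the ligand-induced calcium signal above about 50% at the single tested concentration, limit read from the data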
# TMEM16A act: activators or potentiators of mouse TMEM16A chloride channel | AID 623877 | 340,000 compounds, 0.3% hits | B-score at 10 µM | HEK293 TMEM16A/YFP-H148Q/I152L, iodide quench fluorescence; stronger effect = lower value;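 active = fluorescence-ratio B-score plate-corrected deviation score at least 3 library SD below zero, with starting fluorescence score within 5 deviations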;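 also: channel opened by trigger with iodide after compound preincubation; score built on the fluorescence ratio of max minus min over baseline; more negative score means more quench and so TMEM16A activation or potentiation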
# TAAR1 antagonist: antagonists of human TAAR1 | Q96RJ0 | CHO RD-HGA16 TAAR1, Fluo-8 calcium fluorescence, antagonist | inhibition, % at 3 µM | 360,000 compounds, 1.5% hits | AID 624466;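 active = inhibition above a per-plate cutoff, the mean inhibition of test compounds on that plate plus 3 SD, cut at about 49% in these data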;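 also: 0% = DMSO plus EC80 beta-PEA response and 100% = DMSO alone without agonist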
#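 Material: RD-HGA16 CHO cells with stable hTAAR1 and Gα16; Dosing: single nominal final test compound concentration of 3 µM; Schedule: seeding 17-24 h prior, 75-min 37 °C, 30-min RT dye loading; Detection: kinetic Fluo-8 calcium fluorescence measurement; Measure: % inhibition from peak post-agonist over basal fluorescence ratio; Benchmarks: vehicle and agonist controls.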
# CRFBP-R2 agonist: agonists of human CRF-binding protein/CRF-R2 receptor complex; 350,000 compounds, 0.46% hits; activation, % at 13.2 µM; HEK293 CRF-R2/CRF-BP, calcium dye fluorescence (FLIPR); percent of saturating CRF peptide response;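 active = activation of at least 50%, plus an integration ratio under a set limit after plate pattern correction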;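 also: plate controls were neutral control wells without compound for no effect and CRF at EC100 for full effect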
# TAAR1 ag conf: confirmation of human TAAR1 agonists. 2,400 compounds, 82% hits. shares compounds with TAAR1 ag. AID 651783. activation, % at 3 µM. CHO RD-HGA16 TAAR1, Fluo-8 calcium fluorescence; scaled: DMSO 0%, maximal phenethylamine 100%;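 active = activation above a cutoff set at the run's mean compound activation plus 3 SD, cut at about 39% in these data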
# Ga16 nonsel ag: nonselective agonism, TAAR1 counter-screen | shares compounds with TAAR1 ag | CHO-Ga16 parental, Fluo-8 calcium fluorescence; normalized to maximal ATP response, DMSO zero | activation, % at 3 µM | 2,400 compounds, 50% hits | AID 651787;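 active = activation above the run cutoff, the mean activation over all tested wells plus 3 SD, cut at about 12% in these data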;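 also: 0% = DMSO wells and 100% = maximal ATP response on the peak over basal ratio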
# TAAR1 desensitize: counter-screen for human TAAR1 agonists: agonists that desensitize TAAR1. shares compounds with TAAR1 ag. CHO RD-HGA16 hTAAR1, Fluo-8 calcium, beta-PEA response inhibition. inhibition, % at 3 µM. 2,400 compounds, 46% hits. AID 651951;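 active = inhibition above the run cutoff, the mean inhibition of all test compounds plus 3 SD, cut at about 49% in these data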;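 also: beta-PEA stimulus applied at its EC80; loss of beta-PEA calcium signal after compound pretreatment read as receptor desensitization; 0% = DMSO with beta-PEA at EC80 and 100% = DMSO alone without agonist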
# Ga16 antag count: nonselective Ga16 antagonism, counter-screen. shares compounds with TAAR1 ag. CHO-Ga16 ATP-induced calcium, Fluo-8 fluorescence. inhibition, % at 3 µM. 2,400 compounds, 39% hits. AID 651952;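 active = inhibition above the plate's mean compound inhibition plus 3 SD, computed per plate, cut at about 22% in these data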;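 also: 0% = EC80 ATP with DMSO and 100% = DMSO wells without ATP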
# * hit, by the source's call; i = inactive; / = no result given. In the library only some 3.9% were active in any assay of this set; here they are far more common.
SMILES,TAAR1 ag,ANO1 block,CRFBP-R2 block,TMEM16A act,TAAR1 antagonist,CRFBP-R2 agonist,TAAR1 ag conf,Ga16 nonsel ag,TAAR1 desensitize,Ga16 antag count
Cc1[nH]c(C)c(S(=O)(=O)N2CCN(c3ccc(Cl)cc3)CC2)c1C(=O)N1CCCC1,-1,i,-2,i,-7,1,/,/,/,/
CC1=NN(/C(=N\c2nnc(C)s2)Nc2ccccc2)[C@H](c2cccc3ccccc23)S1,70*,i,-56,i,-6,8,47*,2,0,11
Cc1ccc(C(=O)Nc2nc(C(N)Cc3ccc(C(F)(F)F)cc3)cs2)cc1 (stereo unspecified),65*,/,/,/,44,/,52*,29*,45,43*
CCC1(c2ccccc2)NC(=O)N(CC(=O)NCc2ccc(OC)cc2)C1=O (stereo unspecified),-3,i,38,i,-15,-2,/,/,/,/
CCOc1ccccc1N1CCN(CC(=O)Nc2ccccc2C(=O)NC2CC2)CC1,19,/,-2,i,46,-6,/,/,/,/
Nc1nc(Nc2ccccc2)nc2ccccc12,103*,i,22,i,91*,-5,95*,7,100*,10
O=C(CCC(=O)Nc1ccc(F)cc1)N/N=C/c1ccccc1O,54*,i,-23,i,-8,-2,72*,5,48,11
C/C(=N\NC(=O)Cn1nc(C)c([N+](=O)[O-])c1C)c1ccc(Cl)s1,1,i,-19,i,-16,-3,/,/,/,/
COc1ccc2c(c1)C(SCC(=O)NCCc1ccccc1)CC(C)(C)O2 (stereo unspecified),68*,i,-2,i,61*,1,73*,1,76*,16
COc1ccccc1CCn1cnc(-c2ccc(Br)cc2)c1C(C)C,45*,/,/,/,36,/,68*,9,53*,37*
CCN(CC)S(=O)(=O)c1cccc(NC(=O)c2ccc(Br)cc2)c1,22,i,5,i,-2,2,/,/,/,/
Cc1c(Cl)cccc1NC(=S)N1CCc2ccccc2C1,74*,i,-16,i,43,0,69*,0,30,7
CCc1ccc(NC(=O)C(CC)c2ccccc2)cc1 (stereo unspecified),71*,i,-65,i,37,60*,67*,38*,65*,39*
Nc1cc(OC(=O)c2c(F)cccc2Cl)nn1S(=O)(=O)c1ccccc1,54*,i,-19,i,-7,0,51*,22*,10,18
COc1cc(CCC(N)c2cccc(O)c2)cc(OC)c1OC (stereo unspecified),0,/,-11,i,5,0,/,/,/,/
NC(=O)CC(NC(=O)Cc1ccc(Cl)cc1)c1ccc(NCCc2ccccc2F)c([N+](=O)[O-])c1 (stereo unspecified),/,i,14,i,/,-1,/,3,/,5
O=C1NC2(CCCCC2)C(=O)N1c1cccc(Cl)c1,0,i,-21,i,-13,0,/,/,/,/
C=CCN1CN(CCc2ccccc2)CNC1=S,55*,i,-8,i,5,-1,81*,15*,46,2
CCC1(CC)Cc2ccccc2C(=O)N1,1,i,11,i,-2,-1,/,/,/,/
O=C(Nc1ccccc1)c1cc(C2COCCN2C(=O)c2cccs2)on1 (stereo unspecified),2,/,/,/,-6,/,/,/,/,/
CNc1nc(N)c([N+](=O)[O-])c(Nc2ccccc2OC)n1,56*,i,-70,i,-8,-3,80*,13*,21,4
CC(C)(C)OC(=O)[C@H](Cc1ccccc1)NC(=O)c1nc[nH]c1C(=O)N1CCNCC1,10,/,9,i,6,-2,/,/,/,/
COc1cccc(C(=O)Oc2cc(N)n(S(=O)(=O)c3ccc(C)cc3)n2)c1OC,64*,i,22,i,2,5,50*,14*,6,9
Cc1cc2nc3c(=O)n(C4CCCCC4)c(=O)[nH]c3nc2cc1N,57*,/,-349,i,12,380,28,64*,27,39*
CCOC(=O)CNC(=O)CCc1nnc2ccc(N3CCC(C)CC3)nn12,-1,i,-6,i,-16,0,/,/,/,/
SMILES,TAAR1 ag,ANO1 block,CRFBP-R2 block,TMEM16A act,TAAR1 antagonist,CRFBP-R2 agonist,TAAR1 ag conf,Ga16 nonsel ag,TAAR1 desensitize,Ga16 antag count
COc1ccc(N(CC(=O)NCCSc2ccccn2)S(=O)(=O)c2ccccc2)cc1Cl,9,i,-25,i,18,0,/,/,/,/
Cc1nc2ncnn2c(N2CCN(C(c3ccccc3)c3ccccc3)CC2)c1C,49*,i,-9,i,39,0,27,15*,17,9
Oc1ccc2ccccc2c1-c1sc(Nc2ccccc2)n[n+]1-c1ccc(F)cc1,14,i,-12,i,6,5,/,/,/,/
COC(=O)c1ccsc1NS(=O)(=O)c1ccccc1,0,i,-5,i,-5,3,/,/,/,/
CCN(CC)c1cccc(OC(=O)c2cccnc2Cl)c1,-3,i,-1,i,10,0,/,/,/,/
O=C(/C=C/c1ccco1)N1CCCC(c2ccccc2)C1 (stereo unspecified),49*,i,-11,i,18,1,33,-1,31,7
CCc1ccccc1Nc1nc(N)nc(COC(=O)c2c(C)noc2C)n1,3,/,5,i,-12,1,/,/,/,/
O=C(Nc1ccc(OCc2ccccc2)cc1)c1cccnc1,88*,i,-7,i,57*,0,94*,30*,75*,26*
CCCN1C(=O)/C(=C\C=C2\N(CC)c3ccccc3C2(C)C)SC1=S,69*,/,-214,i,65*,125*,50*,66*,73*,82*
